From ChEMBL document CHEMBL4145611, “Discovery of Marinoquinolines as Potent and Fast-Acting Plasmodium falciparum Inhibitors with in Vivo Activity” (J Med Chem, 2018)
Activity calls are given as the source filed them. The rule behind the calls is not given here.

Assays:
Plasmodium falciparum [1] = experiment: Antiplasmodial activity against chloroquine-sensitive blood parasite forms of Plasmodium falciparum 3D7 infected in RBC by SYBR green assay; type: functional, organism-based; conditions: 3D7, Erythrocyte
Summary of the method: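 3D7 blood-stage cultures, sorbitol-synchronized twice beforehand, used at 5-10% parasitemia with >80% rings, diluted to 0.5% parasitemia and 2% hematocrit with graded compound (0.05% DMSO), triplicate; artesunate and chloroquine controls. SYBR green I lysis-buffer fluorescence at 485/535 nm; IC50 from curve fit relative to drug-free medium.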

Plasmodium falciparum [2] = experiment: Antiplasmodial activity against chloroquine-sensitive asynchronous form of Plasmodium falciparum 3D7 infected in RBC after 72 hrs by SYBR green assay; type: functional, organism-based; conditions: 3D7, Erythrocyte
Summary of the method: (§1)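 Sorbitol-synchronized 3D7 cultures of each stage (or asynchronous) diluted to 0.5% parasitemia, 2% hematocrit, exposed to graded compound concentrations (0.05% DMSO) for 72 h in triplicate. Read-out: lysis buffer (20 mM Tris pH 7.5, 5 mM EDTA, 0.008% saponin, 0.08% Triton X-100) with SYBR green I 1:20000, fluorescence 485/535 nm, uninfected erythrocytes as background; IC50 by curve fitting versus drug-free growth.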

Plasmodium falciparum [3] = experiment: Antiplasmodial activity against chloroquine-sensitive ring form of Plasmodium falciparum 3D7 infected in RBC after 72 hrs by SYBR green assay; type: functional, organism-based; conditions: 3D7, Erythrocyte; summary of the method: as §1
Plasmodium falciparum [4] = experiment: Antiplasmodial activity against chloroquine-sensitive trophozoite form of Plasmodium falciparum 3D7 infected in RBC after 72 hrs by SYBR green assay; type: functional, organism-based; conditions: 3D7, Erythrocyte; summary of the method: as §1
Plasmodium falciparum [5] = experiment: Antiplasmodial activity against chloroquine-sensitive schizont form of Plasmodium falciparum 3D7 infected in RBC after 72 hrs by SYBR green assay; type: functional, organism-based; conditions: 3D7, Erythrocyte; summary of the method: as §1
Plasmodium falciparum [6] = experiment: Antiplasmodial activity against chloroquine/pyrimethamine/sulfadoxine-resistant blood parasite forms of Plasmodium falciparum K1 infected in RBC by SYBR green assay; type: functional, organism-based; conditions: K1, Erythrocyte
Summary of the method: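 Sorbitol-synchronised K1 culture, mostly rings, at 0.5% parasitemia and 2% hematocrit exposed to serial compound dilutions (0.05% DMSO) in triplicate. Cells lysed with Tris/EDTA/saponin/Triton buffer containing SYBR green I; fluorescence read at 485/535 nm, uninfected erythrocytes as background. IC50 from curve fit versus drug-free growth.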

Plasmodium falciparum [7] = experiment: Antiplasmodial activity against early ring stage form of Plasmodium falciparum assessed as induction of alterations in parasite morphology at 10 times IC50 concentration after 8 to 16 hrs by microscopic analysis; type: functional, organism-based
Plasmodium falciparum [8] = experiment: Plasmodicidal activity against Plasmodium falciparum 3D7A infected in erythrocytes assessed as parasite survival at 10 times IC50 pre-incubated for 24 hrs followed by compound washout and measured after 24 hrs by […] incorporation assay (reference value: 100%); type: functional
Plasmodium falciparum [9] = experiment: Plasmodicidal activity against Plasmodium falciparum 3D7A infected in erythrocytes assessed as parasite survival at 10 times IC50 pre-incubated for 48 hrs followed by compound washout and measured after 24 hrs by […] incorporation assay (reference value: 100%); type: functional
Plasmodium falciparum [10] = experiment: (§2) Antiplasmodial activity against of male Plasmodium falciparum NF54 gametocytes assessed as inhibition of xanthurenic acid-stimulated gamete formation at 1 uM preincubated for 24 to 48 hrs followed by xanthurenic acid stimulation and measured after 20 mins by automated time-lapse microscopy relative to control; type: functional
Summary of the method: (§3)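 Mature NF54 gametocytes exposed to 1 µM compound (DMSO ≤0.25%) for 24 or 48 h, then activated by cooling 37→26 °C with 2.5 µM xanthurenic acid. Male: exflagellation by automated time-lapse microscopy at 20 min, three readings per well. Female: after 24 h at 26 °C, Cy3 anti-Pfs25 staining, four fields counted. Inhibition versus DMSO and 20 µM Gentian Violet controls; four independent repeats.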

Plasmodium falciparum [11] = experiment: as §2, with “female” for “male”; type: functional; summary of the method: as §3
Plasmodium berghei [12] = experiment: Antiplasmodial activity against liver stage of luciferase-expressing transgenic Plasmodium berghei sporozoites infected in human HepG2 cells administered 18 hrs before infection and measured after 48 hrs by luciferase reporter gene assay; type: functional, organism-based
Summary of the method: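 HepG2 cells (3×10^3) plated overnight; compound (10^-4 to 10^-9 M) added 18 h before infection with 1×10^5 freshly isolated luciferase-expressing P. berghei sporozoites from Anopheles stephensi salivary glands; culture 48 h, luciferase activity taken as parasite viability; atovaquone positive control.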

Plasmodium falciparum [13] = experiment: Antiplasmodial activity against early ring stage of Plasmodium falciparum assessed as increase in free heme levels after 32 hrs by UV-Vis spectrophotometry; type: functional, organism-based
Plasmodium falciparum [14] = experiment: Antiplasmodial activity against early ring stage of Plasmodium falciparum assessed as decrease in hemozoin accumulation after 32 hrs by UV-Vis spectrophotometry; type: functional, organism-based
Mus musculus [15] = experiment: Toxicity in Swiss mouse assessed as survival at 1000 mg/kg, po measured up to 30 days; type: organism-based; conditions: in vivo, 720 h
Summary of the method: (§4)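 Single 1000 mg/kg dose given to mice by gavage or ip injection, 3 mice per group. Survival and body weight followed against untreated controls over 30 days of observation.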

Mus musculus [16] = experiment: Toxicity in Swiss mouse assessed as effect on body weight at 1000 mg/kg, po measured after 30 days; type: organism-based; conditions: in vivo, 720 h; summary of the method: as §4
Plasmodium berghei [17] = experiment: Antiplasmodial activity against Plasmodium berghei NK65 infected in Swiss mouse assessed as reduction in parasitemia at 50 mg/kg, po administered via gavage for 3 consecutive days post infection measured on day 5 post infection relative to control; type: functional; set-up: scale not given: the % may be the effect or the level left
Summary of the method: (§5)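 P. berghei NK65 suppressive test: adult Swiss outbred mice (20±2 g) inoculated ip with 1×10^5 infected red cells, randomized to groups, dosed daily for three days by oral gavage or ip injection with test compound at 50 mg/kg in 3% (v/v) DMSO; CQ 20 mg/kg and vehicle groups in parallel. Giemsa-stained tail-blood smears on days 5, 7, 9; inhibition = [(C−T)/C]×100 versus untreated control.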

Plasmodium berghei [18] = experiment: Antiplasmodial activity against Plasmodium berghei NK65 infected in Swiss mouse assessed as reduction in parasitemia at 50 mg/kg, ip administered for 3 consecutive days post infection measured on day 5 post infection relative to control; type: functional; set-up: scale not given: the % may be the effect or the level left; summary of the method: as §5
Plasmodium berghei [19] = experiment: Antiplasmodial activity against Plasmodium berghei NK65 infected in Swiss mouse assessed as reduction in parasitemia at 50 mg/kg, po administered via gavage for 3 consecutive days post infection measured on day 9 post infection relative to control; type: functional; set-up: scale not given: the % may be the effect or the level left; summary of the method: as §5
Plasmodium berghei [20] = experiment: Antiplasmodial activity against Plasmodium berghei NK65 infected in Swiss mouse assessed as reduction in parasitemia at 50 mg/kg, ip administered for 3 consecutive days post infection measured on day 9 post infection relative to control; type: functional; set-up: scale not given: the % may be the effect or the level left; summary of the method: as §5
Plasmodium berghei [21] = experiment: Antiplasmodial activity against Plasmodium berghei NK65 infected in Swiss mouse assessed as mouse survival at 50 mg/kg, po administered for 3 consecutive days post infection measured on day 9 post infection (reference value: 19 +/- 5 days); type: functional
Plasmodium berghei [22] = experiment: Antiplasmodial activity against Plasmodium berghei NK65 infected in Swiss mouse assessed as assessed as mouse survival at 50 mg/kg, ip administered via gavage for 3 consecutive days post infection measured on day 9 post infection (reference value: 19 +/- 5 days); type: functional
Plasmodium berghei [23] = experiment: Antiplasmodial activity against Plasmodium berghei NK65 infected in Swiss mouse assessed as reduction in parasitemia at 50 mg/kg, po administered via gavage for 3 consecutive days post infection measured on day 7 post infection relative to control; type: functional; set-up: scale not given: the % may be the effect or the level left; summary of the method: as §5
Plasmodium berghei [24] = experiment: Antiplasmodial activity against Plasmodium berghei NK65 infected in Swiss mouse assessed as reduction in parasitemia at 50 mg/kg, ip administered for 3 consecutive days post infection measured on day 7 post infection relative to control; type: functional; set-up: scale not given: the % may be the effect or the level left; summary of the method: as §5
Mus musculus [25] = experiment: Toxicity in Swiss mouse assessed as survival at 1000 mg/kg, ip measured up to 30 days; type: organism-based; conditions: in vivo, 720 h; summary of the method: as §4
Mus musculus [26] = experiment: Toxicity in Swiss mouse assessed as effect on body weight at 1000 mg/kg, ip measured after 30 days; type: organism-based; conditions: in vivo, 720 h; summary of the method: as §4
Plasmodium falciparum [27] = experiment: Antiplasmodial activity against Plasmodium falciparum assessed as fractional inhibitory concentration index at IC50 concentration in presence of artesunate by isobologram plot analysis
HepG2 = experiment: Cytotoxicity against human HepG2 cells assessed as reduction in cell viability after 24 hrs by MTT assay; type: cell-based; conditions: HepG2, 24 h
Summary of the method: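 HepG2 cells in RPMI-1640 with 10% heat-inactivated serum, seeded 5×10^3 per well, allowed to adhere 18 h at 37 °C, then exposed to compound (400–6.2 µM) for 24 h at 37 °C, 5% CO2. MTT (5 mg/mL) for 3 h, formazan dissolved in DMSO, absorbance 570 nm with 630 nm background; viability as percent of untreated control.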

[28] = Therapeutic index, ratio of EC50 for human HepG2 cells to IC50 for chloroquine-sensitive blood parasite forms of Plasmodium falciparum 3D7; type: toxicity; conditions: read-out: TI
[29] = Metabolic stability in rat liver microsomes assessed as compound remaining at 4 uM after 30 mins in presence of NADPH by HPLC analysis; type: ADME, microsome; conditions: read-out: Stability
Summary of the method: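 Rat pooled liver microsomes (final 2 mg/mL protein) in 0.1 M phosphate buffer pH 7.4 with 30 mM MgCl2 and 10 mM NADPH; compounds at 4 µM final; verapamil 0.1 mM positive control. Reactions quenched with ice-cold acetonitrile at set times; parent remaining measured by LC-MS/MS; first-order depletion rate used to derive half-life.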

| Structure (SMILES) | IC50 (Plasmodium falciparum [1]; read-out: IC50) | IC50 (Plasmodium falciparum [2]) | IC50 (Plasmodium falciparum [3]) | IC50 (Plasmodium falciparum [4]) | IC50 (Plasmodium falciparum [5]) | Activity (Plasmodium falciparum [7]) | Survival (Plasmodium falciparum [8]) | Survival (Plasmodium falciparum [9]) | Activity (Plasmodium berghei [17]) | Activity (Plasmodium berghei [19]) | Survival (Plasmodium berghei [21]) | Activity (Plasmodium berghei [23]) | further results |
| --- | --- | --- | --- | --- | --- | --- | --- | --- | --- | --- | --- | --- | --- |
| COc1ccc2c(c1)nc(-c1ccc(NC(=O)OC(C)(C)C)cc1)c1[nH]ccc12 | 39 nM | 33 nM | 39 nM | 50 nM | 28 nM | Active | 14% | 6% | 62% | 55% | 25 days | 54% | IC50 (Plasmodium falciparum [1]; read-out: pIC50 (converted)): 39.8 nM; IC50 (Plasmodium falciparum [6]): 41 nM; inhibition at 1 µM (Plasmodium falciparum [10]): 7%; inhibition at 1 µM (Plasmodium falciparum [11]): 2%; IC50 (Plasmodium berghei [12]): 76 nM; Activity (Plasmodium falciparum [13]): Dose-dependent effect; Activity (Plasmodium falciparum [14]): Dose-dependent effect; Activity (Mus musculus [15]): Non-Toxic; Activity (Mus musculus [16]): Non-Toxic; Activity (Plasmodium berghei [18]): 61%; Activity (Plasmodium berghei [20]): 58%; Survival (Plasmodium berghei [22]): 24 days; Activity (Plasmodium berghei [24]): 34%; Activity (Mus musculus [25]): Non-Toxic; Activity (Mus musculus [26]): Non-Toxic; FIC (Plasmodium falciparum [27]): 1 |
| CCc1nc(N)nc(N)c1-c1ccc(Cl)cc1 [PYRIMETHAMINE] |  |  |  |  |  |  | 55% | 11% |  |  |  |  |  |
| COc1ccc2c(c1)nc(CC(C)C)c1[nH]ccc12 | 500 nM | 420 nM | 500 nM | 420 nM | 400 nM | Active |  |  | 0% | 0% | 23 days | 0% | EC50 (HepG2): 35000 nM; selectivity ratio [28]: > 70; remaining at 0.5 h, 4 µM [29]: 24% |
